Measurements from ChEMBL document CHEMBL4130549, “Synthesis and bioactivities study of new antibacterial peptide mimics: The dialkyl cationic amphiphiles” (Eur J Med Chem, 2018).
Activity calls are given as the source filed them. No cut-off for these calls is given here.

Key:
Escherichia coli [1] = test: Induction of cytoplasmic membrane depolarization in Escherichia coli ATCC 25922 at 20 ug/ml measured every 2 mins for 12 mins by diSC35 staining based fluorescence assay; format: functional, organism-based
In short: (§1)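 Mid-log cells (4–6 h) pelleted, washed and resuspended (~10^8 CFU/mL) in PBS for S. aureus, or in 5 mM HEPES, 5 mM glucose and 100 mM KCl (1:1:1) for E. coli. Preloaded with diSC35 (10 µM, 50 µL), 30 min for S. aureus and 40 min plus EDTA (200 µM, 50 µL) for E. coli. Baseline read 8 min (ex 622/em 670 nm), then compound added to 20 µg/mL final and read every 2 min for 12 min. Water control.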

Enterobacteriaceae [2] = test: Antibacterial activity against NDM-1-producing Enterobacteriaceae isolate N1 after 16 to 20 hrs by broth microdilution method; format: functional
In short: (§2)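 Broth microdilution per CLSI in cation-adjusted Mueller-Hinton broth; 4-6 h cultures (~10⁸ CFU/mL) diluted to ~10⁶ CFU/mL and mixed 1:1 with twofold dilutions of water-dissolved compound (256 to 0.5 µg/mL). Incubated 16-20 h at 37 °C; MIC read visually. Each concentration run in duplicate, whole experiment repeated at least twice. MRSA, KPC and NDM-1 strains were clinical isolates.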

Klebsiella pneumoniae [3] = test: Antibacterial activity against carbapenemase-producing Klebsiella pneumoniae isolate K10 after 16 to 20 hrs by broth microdilution method; format: functional; in short: as §2
Enterobacteriaceae [4] = test: Antibacterial activity against NDM-1-producing Enterobacteriaceae isolate N4 after 16 to 20 hrs by broth microdilution method; format: functional; in short: as §2
Enterobacteriaceae [5] = test: Antibacterial activity against NDM-1-producing Enterobacteriaceae isolate N2 after 16 to 20 hrs by broth microdilution method; format: functional; in short: as §2
Staphylococcus aureus [6] = test: Antibacterial activity against methicillin-resistant Staphylococcus aureus isolate M9 after 16 to 20 hrs by broth microdilution method; format: functional
In short: (§3)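 CLSI broth microdilution in cation-adjusted Mueller-Hinton broth. A 4-6 h culture was diluted to about 10⁶ CFU/mL and mixed 1:1 with twofold compound dilutions (256–0.5 µg/mL before mixing) prepared from aqueous stocks. Plates were incubated at 37 °C for 16-20 h. Each concentration was tested in duplicate, and the experiment was repeated at least twice.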

Enterobacteriaceae [7] = test: Antibacterial activity against NDM-1-producing Enterobacteriaceae isolate N10 after 16 to 20 hrs by broth microdilution method; format: functional; in short: as §2
Klebsiella pneumoniae [8] = test: Antibacterial activity against carbapenemase-producing Klebsiella pneumoniae after 16 to 20 hrs by broth microdilution method; format: functional; in short: as §2
Klebsiella pneumoniae [9] = test: Antibacterial activity against carbapenemase-producing Klebsiella pneumoniae isolate K6 after 16 to 20 hrs by broth microdilution method; format: functional; in short: as §2
[10] = Hemolytic activity in sheep RBC after 1 hr; format: ADME, cell-based, Ovis aries, Erythrocyte; conditions: sheep red blood cells (erythrocytes)
In short: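 Sheep RBCs suspended at 5% in PBS; 150 µL added to 50 µL compound dilutions (5120 to 10 µg/mL series). Incubated 1 h at 37 °C, then centrifuged; supernatant absorbance read at 540 nm. Lysis (%) = (A−A0)/(Atotal−A0)×100, with untreated 5% RBC as A0 and 0.1% Triton X-100 as total.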

Escherichia coli [11] = test: Induction of outer membrane permeabilization in Escherichia coli ATCC 25922 at 20 ug/ml measured every 2 mins for 12 mins by NPN staining based fluorescence assay; format: functional, organism-based
In short: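 Mid-log E. coli (~10^8 CFU/mL) in black plates pre-incubated about 40 min with NPN (10 µM, 50 µL). Baseline read 8 min (ex 350/em 420 nm), then compound added to 20 µg/mL final and fluorescence followed every 2 min for 12 min. Water-treated control.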

Klebsiella pneumoniae [12] = test: Antibacterial activity against carbapenemase-producing Klebsiella pneumoniae isolate K4 after 16 to 20 hrs by broth microdilution method; format: functional; in short: as §2
Staphylococcus aureus [13] = test: Antibacterial activity against methicillin-resistant Staphylococcus aureus isolate M3 after 16 to 20 hrs by broth microdilution method; format: functional; in short: as §3
Staphylococcus aureus [14] = test: Antibacterial activity against methicillin-resistant Staphylococcus aureus isolate M1 after 16 to 20 hrs by broth microdilution method; format: functional; in short: as §3
Staphylococcus aureus [15] = test: Induction of inner membrane permeabilization in Staphylococcus aureus ATCC 29213 at 20 ug/ml measured every 2 mins for 12 mins by propidium iodide staining based fluorescence assay; format: functional, organism-based
In short: (§4)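 Mid-log cells (~10^8 CFU/mL) pre-incubated with propidium iodide (10 µM, 50 µL), 30 min for S. aureus and 40 min for E. coli. Fluorescence (ex 535/em 617 nm) read for 8 min, then compound added to 20 µg/mL final and monitored every 2 min for 12 min. Water-treated control.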

Klebsiella pneumoniae [16] = test: Antibacterial activity against carbapenemase-producing Klebsiella pneumoniae isolate K2 after 16 to 20 hrs by broth microdilution method; format: functional; in short: as §2
Staphylococcus aureus [17] = test: Antibacterial activity against methicillin-resistant Staphylococcus aureus isolate M4 after 16 to 20 hrs by broth microdilution method; format: functional; in short: as §3
Klebsiella pneumoniae [18] = test: Antibacterial activity against carbapenemase-producing Klebsiella pneumoniae isolate K7 after 16 to 20 hrs by broth microdilution method; format: functional; in short: as §2
Staphylococcus aureus [19] = test: Antibacterial activity against methicillin-resistant Staphylococcus aureus isolate M7 after 16 to 20 hrs by broth microdilution method; format: functional; in short: as §3
Enterobacteriaceae [20] = test: Antibacterial activity against NDM-1-producing Enterobacteriaceae isolate N9 after 16 to 20 hrs by broth microdilution method; format: functional; in short: as §2
Staphylococcus aureus [21] = test: Antibacterial activity against methicillin-resistant Staphylococcus aureus isolate M8 after 16 to 20 hrs by broth microdilution method; format: functional; in short: as §3
Escherichia coli [22] = test: Antibacterial activity against Escherichia coli ATCC 25922 after 16 to 20 hrs by broth microdilution method; format: functional; in short: as §2
Enterobacteriaceae [23] = test: Antibacterial activity against NDM-1-producing Enterobacteriaceae isolate N6 after 16 to 20 hrs by broth microdilution method; format: functional; in short: as §2
Klebsiella pneumoniae [24] = test: Antibacterial activity against carbapenemase-producing Klebsiella pneumoniae isolate K8 after 16 to 20 hrs by broth microdilution method; format: functional; in short: as §2
Enterobacteriaceae [25] = test: Antibacterial activity against NDM-1-producing Enterobacteriaceae after 16 to 20 hrs by broth microdilution method; format: functional; in short: as §2
Klebsiella pneumoniae [26] = test: Antibacterial activity against carbapenemase-producing Klebsiella pneumoniae isolate K9 after 16 to 20 hrs by broth microdilution method; format: functional; in short: as §2
Klebsiella pneumoniae [27] = test: Antibacterial activity against carbapenemase-producing Klebsiella pneumoniae isolate K5 after 16 to 20 hrs by broth microdilution method; format: functional; in short: as §2
Enterococcus faecalis = test: Antibacterial activity against Enterococcus faecalis after 16 to 20 hrs by broth microdilution method; format: functional; in short: as §2
Enterobacteriaceae [28] = test: Antibacterial activity against NDM-1-producing Enterobacteriaceae isolate N3 after 16 to 20 hrs by broth microdilution method; format: functional; in short: as §2
Staphylococcus aureus [29] = test: Antibacterial activity against methicillin-resistant Staphylococcus aureus isolate M5 after 16 to 20 hrs by broth microdilution method; format: functional; in short: as §3
Klebsiella pneumoniae [30] = test: Antibacterial activity against carbapenemase-producing Klebsiella pneumoniae isolate K3 after 16 to 20 hrs by broth microdilution method; format: functional; in short: as §2
Salmonella enterica = test: Antibacterial activity against Salmonella enterica after 16 to 20 hrs by broth microdilution method; format: functional; in short: as §2
Staphylococcus aureus [31] = test: Antibacterial activity against Staphylococcus aureus ATCC 29213 after 16 to 20 hrs by broth microdilution method; format: functional; in short: as §3
Enterobacteriaceae [32] = test: Antibacterial activity against NDM-1-producing Enterobacteriaceae isolate N5 after 16 to 20 hrs by broth microdilution method; format: functional; in short: as §2
Klebsiella pneumoniae [33] = test: Antibacterial activity against carbapenemase-producing Klebsiella pneumoniae isolate K1 after 16 to 20 hrs by broth microdilution method; format: functional; in short: as §2
Escherichia coli [34] = test: Induction of inner membrane permeabilization in Escherichia coli ATCC 25922 at 20 ug/ml measured every 2 mins for 12 mins by propidium iodide staining based fluorescence assay; format: functional, organism-based; in short: as §4
Enterobacteriaceae [35] = test: Antibacterial activity against NDM-1-producing Enterobacteriaceae isolate N8 after 16 to 20 hrs by broth microdilution method; format: functional; in short: as §2
Staphylococcus aureus [36] = test: Antibacterial activity against methicillin-resistant Staphylococcus aureus isolate M6 after 16 to 20 hrs by broth microdilution method; format: functional; in short: as §3
Staphylococcus aureus [37] = test: Antibacterial activity against methicillin-resistant Staphylococcus aureus after 16 to 20 hrs by broth microdilution method; format: functional; in short: as §3
Staphylococcus aureus [38] = test: Induction of cytoplasmic membrane depolarization in Staphylococcus aureus ATCC 29213 at 20 ug/ml measured every 2 mins for 12 mins by diSC35 staining based fluorescence assay; format: functional, organism-based; in short: as §1
Enterobacteriaceae [39] = test: Antibacterial activity against NDM-1-producing Enterobacteriaceae isolate N7 after 16 to 20 hrs by broth microdilution method; format: functional; in short: as §2
Staphylococcus aureus [40] = test: Antibacterial activity against methicillin-resistant Staphylococcus aureus isolate M2 after 16 to 20 hrs by broth microdilution method; format: functional; in short: as §3
Staphylococcus aureus [41] = test: Antibacterial activity against methicillin-resistant Staphylococcus aureus isolate M10 after 16 to 20 hrs by broth microdilution method; format: functional; in short: as §3

CCCCCCCCN(CCCCCCCC)C(=O)[C@H](N)CO.Cl
Activity (Escherichia coli [1]): Active | MIC (Enterobacteriaceae [2]): 32 µg/mL | MIC (Klebsiella pneumoniae [3]): 32 µg/mL | MIC (Enterobacteriaceae [4]): 16 µg/mL | MIC (Enterobacteriaceae [5]): 16 µg/mL | MIC (Staphylococcus aureus [6]): 4 µg/mL | MIC (Enterobacteriaceae [7]): 16 µg/mL | MIC (Klebsiella pneumoniae [8]): 32 µg/mL | MIC (Klebsiella pneumoniae [9]): 32 µg/mL | HC50 at 1 h [10]: 367 µg/mL | Activity (Escherichia coli [11]): Active | MIC (Klebsiella pneumoniae [12]): 32 µg/mL | MIC (Staphylococcus aureus [13]): 4 µg/mL | MIC (Staphylococcus aureus [14]): 4 µg/mL | Activity (Staphylococcus aureus [15]): Active | MIC (Klebsiella pneumoniae [16]): 32 µg/mL | MIC (Staphylococcus aureus [17]): 4 µg/mL | MIC (Klebsiella pneumoniae [18]): 32 µg/mL | MIC (Staphylococcus aureus [19]): 4 µg/mL | MIC (Enterobacteriaceae [20]): 16 µg/mL | MIC (Staphylococcus aureus [21]): 4 µg/mL | MIC (Escherichia coli [22]): 8 µg/mL | MIC (Enterobacteriaceae [23]): 16 µg/mL | MIC (Klebsiella pneumoniae [24]): 32 µg/mL | MIC (Enterobacteriaceae [25]): 16 µg/mL | MIC (Klebsiella pneumoniae [26]): 32 µg/mL | MIC (Klebsiella pneumoniae [27]): 32 µg/mL | MIC (Enterococcus faecalis): 4 µg/mL | MIC (Enterobacteriaceae [28]): 16 µg/mL | MIC (Staphylococcus aureus [29]): 4 µg/mL | MIC (Klebsiella pneumoniae [30]): 32 µg/mL | MIC (Salmonella enterica): 8 µg/mL | MIC (Staphylococcus aureus [31]): 4 µg/mL | MIC (Enterobacteriaceae [32]): 16 µg/mL | MIC (Klebsiella pneumoniae [33]): 32 µg/mL | Activity (Escherichia coli [34]): Active | MIC (Enterobacteriaceae [35]): 32 µg/mL | MIC (Staphylococcus aureus [36]): 4 µg/mL | MIC (Staphylococcus aureus [37]): 4 µg/mL | Activity (Staphylococcus aureus [38]): Active | MIC (Enterobacteriaceae [39]): 32 µg/mL | MIC (Staphylococcus aureus [40]): 4 µg/mL | MIC (Staphylococcus aureus [41]): 4 µg/mL
